Measurements reported in ChEMBL document CHEMBL1122327, “Replacement of aromatic or heteroaromatic groups in nonsteroidal antiinflammatory agents with the ferrocene group” (1983).
Active and inactive are the calls of the source. No cut-off for these calls is given here.

Assays:
[1] = species on record: Homo sapiens; assay: Evaluated for the inhibition of platelet aggregation at dose of 20 uM; assay type: functional
Outline: (§1)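 Human platelet-rich plasma from citrated blood of volunteers who had taken no drugs for at least 10 days, adjusted to 300 000 platelets/μL with platelet-poor plasma. Compound added in PEG 300, then 8 min at 37 °C and 2 min equilibration with stirring at 1200 rpm. Collagen added to trigger aggregation. Maximum rise in light transmission measured within 1–2.5 h of the blood draw; % inhibition calculated against control.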

[2] = species on record: Homo sapiens; assay: Evaluated for the inhibition of serotonin release from platelets at dose of 100 uM; assay type: functional
Outline: (§2)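 Human platelet-rich plasma at 300 000 platelets/μL, loaded with [3H]5-HT (0.5 μM final, 50 μCi/μmol) for 30 min at room temperature. Compound added in PEG 300 and incubated 10 min at 37 °C, then stirred with collagen (1.6 μL/mL final) for 5 min. Reaction stopped with EDTA and samples centrifuged. Supernatant radioactivity counted by scintillation; % inhibition calculated against vehicle-treated plasma.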

[3] = tested on: Rattus norvegicus; assay: Evaluated for the percentage inhibition by adjuvant arthritis test at a dose of 100 mg/kg administarted perorally; Inactive; assay type: functional, organism-based; parameters: dose 100 mg/kg
[4] = species on record: Homo sapiens; assay: Evaluated for the inhibition of platelet aggregation at dose of 100 uM; assay type: functional; outline: as §1
[5] = species on record: Homo sapiens; assay: Evaluated for the inhibition of serotonin release from platelets at dose of 20 uM; assay type: functional; outline: as §2
[6] = species on record: Homo sapiens; assay: percent inhibition of serotonin release from platelets at a concentration of 100 uM; assay type: functional
Outline: (§3)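 Human platelet-rich plasma at 300 000/μL, loaded with [3H]5-HT (0.5 μM final) for 30 min at room temperature. Compound in PEG 300 incubated 10 min at 37 °C, then stirred with collagen (1.6 μL/mL final) for 5 min and stopped with EDTA. After centrifugation, supernatant radioactivity was counted by scintillation. Percent inhibition calculated against vehicle-treated plasma.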

[7] = tested on: Rattus norvegicus; assay: Evaluated for the percentage inhibition by adjuvant arthritis test at a dose of 50 mg/kg administarted perorally; assay type: functional; details: route oral
[8] = species on record: Homo sapiens; assay: percent inhibition of serotonin release from platelets at a concentration of 20 uM; assay type: functional; outline: as §3
[9] = species on record: Homo sapiens; assay: Percent inhibition of collagen-induced platelet aggregation at a concentration of 100 uM; assay type: functional
Outline: (§4)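 Human platelet-rich plasma from drug-free volunteers (citrated blood, 450 g spin), adjusted to 300 000 platelets/μL with platelet-poor plasma. Compound in PEG 300 preincubated 8 min at 37 °C, then 2 min equilibration with stirring at 1200 rpm. Aggregation triggered with collagen; maximum rise in light transmission read by aggregometer. Percent inhibition calculated against control. Runs done 1–2.5 h after blood draw.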

[10] = species on record: Homo sapiens; assay: Percent inhibition of collagen-induced platelet aggregation at a concentration of 20 uM; assay type: functional; outline: as §4
[11] = tested on: Rattus norvegicus; assay: Evaluated for the percentage inhibition by adjuvant arthritis test at a dose of 25 mg/kg administarted perorally; Inactive; assay type: functional, organism-based; parameters: dose 25 mg/kg
[12] = tested on: Rattus norvegicus; assay: Evaluated for the percentage inhibition by adjuvant arthritis test at a dose of 50 mg/kg administarted perorally; Inactive; assay type: functional, organism-based; parameters: dose 50 mg/kg

Molecule	inhibition [1]	inhibition [2]	inhibition [3]	inhibition [4]	inhibition [5]	inhibition at 100 µM [6]	inhibition in vivo at 50 mg/kg [7]	inhibition at 20 µM [8]	inhibition at 100 µM [9]	inhibition at 20 µM [10]	inhibition [11]	inhibition [12]
calcium salt of 4-Ferrocenoyl-1-methyl-1H-pyrrole-2-acetate	2%	12%	inactive	3%	10%							
CC(C(=O)O)c1ccc(-c2ccccc2)c(F)c1 (stereo unspecified) [FLURBIPROFEN]						90%	55%	86%	89%	88%		
2-{5-[3-(4-Methyl-benzoyl)-Ferrocenoyl]-cyclopenta-1,3-dienyl}-acetamide	4%	34%	inactive	15%	0%							
Cc1ccc(C(=O)c2ccc(CC(=O)O)n2C)cc1 [TOLMETIN]						88%	34%	90%	85%	74%		
(3-Ferrocenoyl-cyclopenta-2,4-dienyl)-acetic acid	5%	16%	inactive	6%	0%							
Methyl 5-Ferrocenoyl-1-methyl-1H-pyrrole-2-acetate	0%	0%	inactive	6%	3%							
O=C(O)CCC(=O)c1ccc(-c2ccccc2)cc1 [FENBUFEN]							71%					
4-(3-Ferrocenoyl-cyclopenta-2,4-dienyl)-4-oxo-butyric acid	0%	64%		8%	29%						inactive	
4-Ferrocenoyl-1-methyl-1H-pyrrole-2-acetate	20%	60%		27%	32%							inactive
[3-(Cyclopenta-2,4-ferrocenoyl)-4-(4-methyl-benzoyl)-cyclopenta-1,3-dienyl]-acetic acid	2%	23%	inactive	6%	0%							
2-[2-(3-Cyclopenta-2,4-dienylmethyl-Ferrocenoyl)-2-oxo-ethyl]-benzoic acid	7%	0%		28%	3%							inactive
